Test results: ChEMBL document CHEMBL3085705, “Design, chemical synthesis of 3-(9H-fluoren-9-yl)pyrrolidine-2,5-dione derivatives and biological activity against enoyl-ACP reductase (InhA) and Mycobacterium tuberculosis” (2013)
Converted amounts (≈) assume the structure as drawn.

Experiments:
[1] = test system: Mycobacterium tuberculosis; assay: Antimicrobial activity against Mycobacterium tuberculosis H37Rv by two-fold serial dilution method; type: functional
How it was run: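 Compounds dissolved in DMSO. Single colony grown in Middlebrook 7H9 with 0.05% Tween 80 and 10% OADC at 37 °C, no shaking, to ~10^8 CFU/mL (OD600 0.8–1.0). Diluted to ~10^7 CFU/mL; 1 μL streaked onto 7H11 agar (0.5% glycerol, 10% OADC) with two-fold serial compound dilutions. MIC is the lowest concentration inhibiting growth. Repeated three times.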

[2] = biological target: T1, Enoyl-[acyl-carrier-protein] reductase [NADH] (Mycobacterium tuberculosis) (UniProt P9WGR1); assay: Inhibition of Mycobacterium tuberculosis InhA expressed in Escherichia coli using trans-2-dodecenoyl-coenzyme-A as substrate at 5 uM
T1 sequence (whole entry): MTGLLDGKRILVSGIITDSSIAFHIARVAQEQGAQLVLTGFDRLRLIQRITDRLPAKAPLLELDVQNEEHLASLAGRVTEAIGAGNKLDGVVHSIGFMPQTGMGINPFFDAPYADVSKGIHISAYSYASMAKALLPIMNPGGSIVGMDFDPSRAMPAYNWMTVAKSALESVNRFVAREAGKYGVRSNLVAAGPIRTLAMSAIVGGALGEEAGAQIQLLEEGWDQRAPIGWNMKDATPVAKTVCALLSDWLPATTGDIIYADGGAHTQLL
How it was run: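 Recombinant M. tuberculosis wild-type InhA purified from E. coli. Reaction started by adding InhA (100 nM final) to DD-CoA (50 μM final), NADH (250 μM final) and inhibitor in 30 mM PIPES, 150 mM NaCl, pH 6.8. Percent inhibition taken from initial velocity against a no-inhibitor control. Run in triplicate.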

| SMILES | MIC [1] [µM] | inhibition [2] [%] |
| --- | --- | --- |
| O=C1CC(C2c3ccccc3-c3ccccc32)C(=O)N1 (stereo not given) | 30.4 (≈ 8 µg/mL) |  |
| COc1cc(CN2C(=O)CC(C3c4ccccc4-c4ccccc43)C2=O)cc(OC)c1 (stereo not given) | > 38.7 |  |
| CCCCCCCCCN1C(=O)CC(C2c3ccccc3-c3ccccc32)C1=O (stereo not given) | 41.1 (≈ 16 µg/mL) |  |
| O=C(CC(C(=O)O)C1c2ccccc2-c2ccccc21)Nc1ccc(F)cc1 (stereo not given) | 42.6 (≈ 16 µg/mL) |  |
| CCCCCCCCC(=O)N1C(=O)CC(C2c3ccccc3-c3ccccc32)C1=O (stereo not given) | 39.7 (≈ 16 µg/mL) |  |
| O=C1CC(C2c3ccccc3-c3ccccc32)C(=O)N1c1cc(Cl)cc(Cl)c1 (stereo not given) | 19.6 (≈ 8 µg/mL) | 31 |
| O=C(Cc1ccccc1)N1C(=O)CC(C2c3ccccc3-c3ccccc32)C1=O (stereo not given) | 41.9 (≈ 16 µg/mL) |  |
| O=C1CC(C2c3ccccc3-c3ccccc32)C(=O)N1C(=O)c1ccc2[nH]ccc2c1 (stereo not given) | 39.4 (≈ 16 µg/mL) |  |
| O=C1CC(C2c3ccccc3-c3ccccc32)C(=O)N1c1ccc(F)cc1 (stereo not given) | > 44.8 |  |
| O=C1CC(C2c3ccccc3-c3ccccc32)C(=O)N1CCc1c[nH]c2ccccc12 (stereo not given) | > 39.4 |  |
| O=C(O)CC(C(=O)O)C1c2ccccc2-c2ccccc21 (stereo not given) | 28.3 (≈ 7.99 µg/mL) |  |
| O=C(CC(C(=O)O)C1c2ccccc2-c2ccccc21)NNC(=O)c1ccncc1 (stereo not given) | 10 (≈ 4.01 µg/mL) |  |
| O=C(c1ccc2[nH]ccc2c1)N1CCN(C2c3ccccc3-c3ccccc32)CC1 | > 40.7 |  |
| O=C(CC(C(=O)O)C1c2ccccc2-c2ccccc21)Nc1cc(Cl)cc(Cl)c1 (stereo not given) | 4.7 (≈ 2 µg/mL) |  |
| O=C(CC(C(=O)O)C1c2ccccc2-c2ccccc21)NCCc1c[nH]c2ccccc12 (stereo not given) | 37.7 (≈ 16 µg/mL) |  |
| O=C1CC(C2c3ccccc3-c3ccccc32)C(=O)N1C(=O)c1ccccc1 (racemic) | 5.4 (≈ 1.98 µg/mL) |  |
| COc1cc(N2C(=O)CC(C3c4ccccc4-c4ccccc43)C2=O)cc(OC)c1OC (stereo not given) | 37.3 (≈ 16 µg/mL) |  |
| O=C1CC(C2c3ccccc3-c3ccccc32)C(=O)N1Cc1ccccc1 (single isomer, unassigned) | 45.3 (≈ 16 µg/mL) |  |
| O=C(CN1C(=O)CC(C2c3ccccc3-c3ccccc32)C1=O)c1ccccc1 (stereo not given) | > 41.9 |  |
